Calls of active or inactive are those of the source. The calls are words filed in the database; no cut-off is given here.
Experiments:
[1] = Cytotoxicity against human HT1080 cells assessed as inhibition of cell viability at 100 uM after 24 hrs by MTT assay; format: cell-based; settings: HT-1080 cells, read-out: INH
How it was run: (§1)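 Cells seeded (Caco-2 8 × 10³/well, HT1080 12 × 10⁴/well), grown to 70% confluence, serum-starved 1 h, then exposed to compound at 0.1−200 μM (eight levels) serum-free for 24 h. MTT 0.5 mg/mL for 3 h at 37 °C, formazan dissolved in DMSO, OD 540 nm; viability as % of untreated. CC50 from sigmoidal fits; three experiments, triplicate wells.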

[2] = Cytotoxicity against human Caco2 cells assessed as cell viability after 24 hrs by MTT assay; format: cell-based; settings: Caco-2 cells; how it was run: as §1
[3] = Cytotoxicity against human HT1080 cells assessed as cell viability after 24 hrs by MTT assay; format: cell-based; settings: HT-1080 cells; how it was run: as §1
[4] = Cytotoxicity against human Caco2 cells assessed as inhibition of cell viability at 100 uM after 24 hrs by MTT assay; format: cell-based; settings: Caco-2 cells, read-out: INH; how it was run: as §1
Caco-2 [5] = test: Inhibition of HGF stimulated human Caco2 cells migration through matrigel membrane at 100 nM by staining based light microscopic analysis; format: functional
How it was run: (§2)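 Matrigel-coated invasion chamber inserts, 8 μm pore membrane, 0.5 mL of 2 × 10⁵ Caco-2 cells/mL; stimulated with HGF (100 or 500 ng/mL) or PMA (10 μM) with compound (100 nM or 10 μM); 48 h invasion at 37 °C, 5% CO2. Non-invading cells swabbed off, lower-surface cells Diff-Quik stained and counted by light microscopy; normalized to stimulated control; duplicates.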

[6] = molecular target: Matrix metalloproteinase-9 (Homo sapiens, UniProt P14780); test: Inhibition of p-aminophenylmercuric acetate stimulated human recombinant MMP-9 using (7-methoxycoumarin-4-yl)-acetyl-pro-Leu-Gly-Leu-(3-(2,4-dinitrophenyl)-L-2,3-diaminopropionyl)-Ala-Arg-NH2 as substrate after 45 mins by fluorogenic assay
[7] = molecular target: 72 kDa type IV collagenase (Homo sapiens, UniProt P08253); test: Inhibition of p-aminophenylmercuric acetate stimulated human recombinant MMP-2 using (7-methoxycoumarin-4-yl)-acetyl-pro-Leu-Gly-Leu-(3-(2,4-dinitrophenyl)-L-2,3-diaminopropionyl)-Ala-Arg-NH2 as substrate after 45 mins by fluorogenic assay
Caco-2 [8] = test: Inhibition of IL1beta/TNFalpha-stimulated MMP-2 secretion in human Caco2 cells at 10 uM after 24 hrs by densitometric analysis; format: functional, cell-based
How it was run: (§3)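 Near-confluent (~75%) Caco-2 switched to serum-free medium, pretreated 30 min with compound (10 μM, DMSO <1%), then TNF-α and IL-1β 10 ng/mL for 24 h at 37 °C. Cleared supernatants normalized by Bradford protein, run on 2% gelatin SDS-PAGE, Triton washed, developed 48 h at 37 °C in Tris pH 7.5/CaCl2 buffer, Coomassie stained; lysis bands quantified by densitometry as % of cytokine-only control.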

HT-1080 [9] = test: Inhibition of PMA-stimulated MMP-2 secretion in human HT1080 cells at 100 uM after 24 hrs by gelatin zymography; format: functional, cell-based
How it was run: (§4)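 HT1080 at ~75% confluence switched to serum-free medium, pretreated 3 h with compound (100 μM; DMSO ≤0.1%), then PMA 10 μM for 24 h at 37 °C. Cleared supernatants loaded at equal protein on 2% gelatin SDS-PAGE, Triton washed, developed 48 h at 37 °C in Tris pH 7.5/CaCl2 buffer, Coomassie stained; gelatinolytic bands quantified by densitometry relative to stimulated control.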

Caco-2 [10] = test: Inhibition of IL1beta/TNFalpha-stimulated MMP-9 secretion in human Caco2 cells at 10 uM after 24 hrs by densitometric analysis; format: functional, cell-based; how it was run: as §3
HT-1080 [11] = test: Induction of apoptosis in human HT1080 cells assessed as increase in apoptotic cell population at 10 uM after 24 hrs by Annexin V FITC staining based flow cytometry; settings: ht-1080, 24 h
How it was run: (§5)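 Cells at 80% confluence in T25 flasks treated 24 h serum-free with compound (10 μM); vehicle-only controls. Cells washed in Hepes pH 7.4/NaCl/CaCl2 binding buffer, double-stained with Annexin V-FITC and propidium iodide 15 min at room temperature in dark, read by flow cytometry within 5 min; expressed as % of control fluorescence.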

Caco-2 [12] = test: Inhibition of HGF-stimulated human Caco2 cells invasion at 10 uM by light microscopic analysis; format: functional; how it was run: as §2
HT-1080 [13] = test: Inhibition of PMA-stimulated MMP-9 secretion in human HT1080 cells at 100 uM after 24 hrs by gelatin zymography; format: functional; how it was run: as §4
HT-1080 [14] = test: Induction of apoptosis in human HT1080 cells assessed as increase in necrotic cell population at 10 uM after 24 hrs by Annexin V FITC staining based flow cytometry; settings: ht-1080, 24 h; how it was run: as §5
Caco-2 [15] = test: Induction of apoptosis in human Caco2 cells assessed as increase in apoptotic cell population at 10 uM after 24 hrs by Annexin V FITC staining based flow cytometry; settings: caco-2, 24 h; how it was run: as §5
Caco-2 [16] = test: Induction of nitrite release in human Caco2 cells at 200 uM after 24 hrs by Griess assay; format: functional, cell-based
How it was run: (§6)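 Compounds incubated 24 h with Caco-2 monolayers at 200 or 10 μM (n = 3). Supernatant nitrite read by Griess reaction (sulfanilamide 2% plus N-1-naphthylethylenediamine) at 4 °C, 45 min shaking, A540; nitrate measured after VCl3 reduction. Quantified against sodium nitrite/nitrate standards 3−200 μM; NOx = nitrite + nitrate.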

Caco-2 [17] = test: Induction of nitrate release in human Caco2 cells at 200 uM after 24 hrs by Griess assay; format: functional, cell-based; how it was run: as §6
Caco-2 [18] = test: Induction of apoptosis in human Caco2 cells assessed as increase in necrotic cell population at 10 uM after 24 hrs by Annexin V FITC staining based flow cytometry; settings: caco-2, 24 h; how it was run: as §5
Caco-2 [19] = test: Inhibition of PMA-stimulated human Caco2 cells migration through matrigel membrane at 10 uM after 48 hrs by light microscopic analysis; format: functional; settings: Caco-2, 48 h; how it was run: as §2
[20] = Cytotoxicity against human Caco2 cells assessed as inhibition of cell viability at 200 uM after 24 hrs by MTT assay; format: cell-based; settings: Caco-2 cells, read-out: INH; how it was run: as §1

Chain of 72 kDa type IV collagenase (P08253 whole entry): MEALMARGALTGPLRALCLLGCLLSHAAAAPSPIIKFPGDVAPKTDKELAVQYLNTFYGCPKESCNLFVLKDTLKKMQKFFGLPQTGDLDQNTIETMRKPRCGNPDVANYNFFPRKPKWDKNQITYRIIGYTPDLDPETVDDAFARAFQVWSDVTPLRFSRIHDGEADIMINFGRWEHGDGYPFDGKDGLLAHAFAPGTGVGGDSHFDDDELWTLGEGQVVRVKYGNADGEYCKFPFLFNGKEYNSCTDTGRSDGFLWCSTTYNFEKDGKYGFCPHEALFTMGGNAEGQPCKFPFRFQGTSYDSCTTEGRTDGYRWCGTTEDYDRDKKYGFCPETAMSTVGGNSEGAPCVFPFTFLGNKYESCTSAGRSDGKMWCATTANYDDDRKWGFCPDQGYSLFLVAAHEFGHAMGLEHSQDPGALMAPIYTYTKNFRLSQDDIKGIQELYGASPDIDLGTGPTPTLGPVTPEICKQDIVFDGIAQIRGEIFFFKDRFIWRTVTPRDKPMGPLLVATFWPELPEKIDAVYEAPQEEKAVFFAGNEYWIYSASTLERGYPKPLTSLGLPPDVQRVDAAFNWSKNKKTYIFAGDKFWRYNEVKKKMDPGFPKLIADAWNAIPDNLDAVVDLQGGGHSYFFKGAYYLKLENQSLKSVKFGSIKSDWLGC
Chain of Matrix metalloproteinase-9 (P14780 whole entry): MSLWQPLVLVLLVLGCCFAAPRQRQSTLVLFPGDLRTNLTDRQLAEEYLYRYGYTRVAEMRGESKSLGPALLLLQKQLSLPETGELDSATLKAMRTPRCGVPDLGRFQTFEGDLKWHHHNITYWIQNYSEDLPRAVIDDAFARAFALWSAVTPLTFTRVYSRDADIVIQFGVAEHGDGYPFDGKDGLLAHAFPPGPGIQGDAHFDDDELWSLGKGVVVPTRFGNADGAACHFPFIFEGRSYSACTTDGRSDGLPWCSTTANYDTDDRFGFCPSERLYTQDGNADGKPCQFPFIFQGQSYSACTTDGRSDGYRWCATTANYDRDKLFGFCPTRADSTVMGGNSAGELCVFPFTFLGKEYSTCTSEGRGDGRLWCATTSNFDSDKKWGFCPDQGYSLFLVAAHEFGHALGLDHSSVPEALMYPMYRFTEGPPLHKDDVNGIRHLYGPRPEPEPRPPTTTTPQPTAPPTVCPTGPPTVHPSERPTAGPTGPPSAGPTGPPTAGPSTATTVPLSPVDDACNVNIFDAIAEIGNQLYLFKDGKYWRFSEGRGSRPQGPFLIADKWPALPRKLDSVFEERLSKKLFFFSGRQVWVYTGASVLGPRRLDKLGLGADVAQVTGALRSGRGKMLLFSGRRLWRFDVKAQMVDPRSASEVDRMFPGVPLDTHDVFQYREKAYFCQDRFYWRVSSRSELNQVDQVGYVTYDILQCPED

O=C1NC(=O)C(c2ccc(Oc3ccccc3)cc2)(N2CCN(CCO)CC2)C(=O)N1
cytotoxicity at 24 h, 100 µM [1]: 33% | CC50 at 24 h [2]: > 100 µM | CC50 at 24 h [3]: > 100 µM | cytotoxicity at 24 h, 100 µM [4]: 25% | inhibition at 0.1 µM (Caco-2 [5]): 46.3%

O=C1NC(=O)C(c2ccc(Oc3ccccc3)cc2)(N2CCC(CO)CC2)C(=O)N1
CC50 at 24 h [2]: 47.8 µM | CC50 at 24 h [3]: 66.6 µM | IC50 [6]: 0.097 µM | inhibition at 0.1 µM (Caco-2 [5]): 39% | IC50 [7]: 0.066 µM

CN(CCO[N+](=O)[O-])C1(c2ccc(Oc3ccccc3)cc2)C(=O)NC(=O)NC1=O
inhibition (Caco-2 [8]): inactive | inhibition (HT-1080 [9]): Active | inhibition (Caco-2 [10]): Active | Activity (HT-1080 [11]): Non-toxic | CC50 at 24 h [2]: > 100 µM | inhibition (Caco-2 [12]): inactive | inhibition (HT-1080 [13]): Active | CC50 at 24 h [3]: 48.5 µM | Activity (HT-1080 [14]): Non-toxic | Activity (Caco-2 [15]): Non-toxic | Activity (Caco-2 [16]): Active | Activity (Caco-2 [17]): Active | cytotoxicity at 24 h, 100 µM [4]: 28% | IC50 [6]: 0.0476 µM | inhibition at 0.1 µM (Caco-2 [5]): 44.6% | Activity (Caco-2 [18]): Non-toxic | IC50 [7]: 0.053 µM

O=C1NC(=O)C(c2ccc(Oc3ccccc3)cc2)(N2CCC(CCO)CC2)C(=O)N1
CC50 at 24 h [2]: 25.2 µM | CC50 at 24 h [3]: 30.1 µM | IC50 [6]: 0.012 µM | IC50 [7]: 0.01 µM

CN(CCO)C1(c2ccc(Oc3ccccc3)cc2)C(=O)NC(=O)NC1=O
CC50 at 24 h [2]: 76.5 µM | CC50 at 24 h [3]: 78.5 µM | IC50 [6]: 0.145 µM | inhibition at 0.1 µM (Caco-2 [5]): 34.4% | IC50 [7]: 0.024 µM

O=C1NC(=O)C(c2ccc(Oc3ccccc3)cc2)(N2CCC(CCO[N+](=O)[O-])CC2)C(=O)N1
inhibition (Caco-2 [8]): inactive | inhibition (HT-1080 [9]): Active | inhibition (Caco-2 [10]): Active | Activity (HT-1080 [11]): Non-toxic | inhibition at 10 µM (Caco-2 [19]): 44.5% | CC50 at 24 h [2]: > 200 µM | cytotoxicity at 24 h, 200 µM [20]: 100% | inhibition (HT-1080 [13]): Active | CC50 at 24 h [3]: 78.7 µM | Activity (HT-1080 [14]): Non-toxic | Activity (Caco-2 [15]): Non-toxic | Activity (Caco-2 [16]): Active | Activity (Caco-2 [17]): Active | IC50 [6]: 0.152 µM | Activity (Caco-2 [18]): Non-toxic | IC50 [7]: 0.158 µM

— ChEMBL document CHEMBL2062484, “Design of barbiturate-nitrate hybrids that inhibit MMP-9 activity and secretion” (J Med Chem, 2012)
